# Published values pooled from the literature.
# Compare with care: the assays were run in different laboratories.
# Target: Serine/threonine-protein kinase MARK2 (MARK2, Homo sapiens, UniProt Q7KZI7)
Structure (SMILES),test,conditions,remaining binding
COc1ccc2cc(OCC3(C(=O)O)CN(C(=O)c4ccc(F)cc4)C3)ccc2c1,"cell-free assay, competition with immobilised ligand",1 µM,91%
F[C@@H]1CCN(c2nccc(-c3cnn4ncccc34)n2)C1,binding,1 µM,100%
CS(=O)(=O)NCC[C@H](NC(=O)c1cncc2c1cnn2-c1ccc(F)cc1)c1ccnc(S(C)(=O)=O)c1,"cell-free assay, competition with immobilised ligand",1 µM,75%
COc1cnc(Nc2cccc(S(N)(=O)=O)c2)nc1N1CCN(c2ccccc2)C(=O)C1,"binding, competition with immobilised ligand",1 µM,100%
C[C@H](c1ccnc(Nc2nc3ccc(-c4cc(N(C)C)ncn4)cc3[nH]2)c1)N1CCN(C(=O)CC(F)(F)F)CC1,"cell-free assay, competition with immobilised ligand",0.1 µM,100%
C[C@@H](c1ccc(-n2cnc3c(N)ncnc32)cc1)N1CCc2nn(C)c(Cc3ccccc3)c2C1=O,"binding, competition with immobilised ligand",0.1 µM,91%
O=C(NCCCN1CCOCC1)c1ccc(Nc2ncc(Cl)c(-c3ccc(Cl)s3)n2)cc1,"binding, competition with immobilised ligand",1 µM,74%
COc1cccc(CNC(=O)c2nc3scc(COCc4ccc(C(=O)O)cc4)c3c(=O)[nH]2)c1,"cell-free assay, competition with immobilised ligand",1 µM,100%
O=C(NCC1CCOCC1)c1n[nH]cc1NC(=O)c1c(F)cccc1F,"binding, competition with immobilised ligand",1 µM,71%
N[C@@H]1CCN(c2nccc(-c3cnn4ncccc34)n2)C1,binding,1 µM,100%
C=CC(=O)N1CCC(C(=O)NCC(=O)N2CCN(c3nc(-c4cnc(N)nc4C(F)F)nc(N4CCOCC4)n3)CC2)CC1,"binding, competition with immobilised ligand",1 µM,90%
O=C(NCCCN1CCOCC1)c1ccc(Nc2nccc(-c3cc4ccccc4s3)n2)cc1,"binding, competition with immobilised ligand",1 µM,81%
Nc1ncc2c(n1)-c1c([nH]c3ccc(C#CC4CC4)cc13)CCCC2,"binding, competition with immobilised ligand",1 µM,94%
CO[C@@H](C)c1c(Nc2ccc([C@@H](N(C)C(=O)C3CCS(=O)(=O)CC3)C(F)(F)F)cc2)cnc2cc(Cl)nn12,"cell-free assay, competition with immobilised ligand",1 µM,100%
COc1ccnn2ncc(-c3ccnc(N(C)C)n3)c12,binding,1 µM,92%
CNC(=O)[C@@H]1CC[C@@H](n2c(-c3ccc4cnccc4c3)nc3ccc(C(=O)NCc4cccc(C(N)=O)c4)cc32)C1,"binding, competition with immobilised ligand",1 µM,100%
CN(C)c1ncc(F)c(-c2cnn3ncccc23)n1,binding,1 µM,72%
O=C(c1ccc(Nc2ncc(Cl)c(-c3cc4ccccc4s3)n2)cc1)N1CCC(N2CCCC2)CC1,"binding, competition with immobilised ligand",1 µM,80%
C[C@H]1CCN(c2nccc(-c3cnn4ncccc34)n2)C1,binding,1 µM,100%
C[C@@]1(Cc2ccc(C#N)cc2)C(=O)N(c2cc(Cl)cc(Cl)c2)c2ncc(C(=O)NC3(c4nc(C5CCC5)no4)CC3)n21,"cell-free assay, competition with immobilised ligand",1 µM,85%
CN(c1nccc(-c2cnn3ncccc23)n1)C1CC1,binding,1 µM,100%
c1cncc(-c2cccc(Nc3nccc(NC4CCCCC4)n3)c2)c1,"binding, competition with immobilised ligand",10 µM,81%
